From ChEMBL document CHEMBL1138885, “Further structural exploration of trisubstituted asymmetric pyran derivatives (2S,4R,5R)-2-benzhydryl-5-benzylamino-tetrahydropyran-4-ol and their corresponding disubstituted (3S,6S) pyran derivatives: a proposed pharmacophore model for high-affinity interaction with the dopamine, serotonin, and …” (J Med Chem, 2006)

Columns and labels:
Format in all cases: tissue-based
[1] = target: T1, Sodium-dependent dopamine transporter (Rattus norvegicus, UniProt P23977); assay: Inhibition of DAT-mediated [3H]DA uptake in rat striatum
T1 sequence (P23977 whole entry): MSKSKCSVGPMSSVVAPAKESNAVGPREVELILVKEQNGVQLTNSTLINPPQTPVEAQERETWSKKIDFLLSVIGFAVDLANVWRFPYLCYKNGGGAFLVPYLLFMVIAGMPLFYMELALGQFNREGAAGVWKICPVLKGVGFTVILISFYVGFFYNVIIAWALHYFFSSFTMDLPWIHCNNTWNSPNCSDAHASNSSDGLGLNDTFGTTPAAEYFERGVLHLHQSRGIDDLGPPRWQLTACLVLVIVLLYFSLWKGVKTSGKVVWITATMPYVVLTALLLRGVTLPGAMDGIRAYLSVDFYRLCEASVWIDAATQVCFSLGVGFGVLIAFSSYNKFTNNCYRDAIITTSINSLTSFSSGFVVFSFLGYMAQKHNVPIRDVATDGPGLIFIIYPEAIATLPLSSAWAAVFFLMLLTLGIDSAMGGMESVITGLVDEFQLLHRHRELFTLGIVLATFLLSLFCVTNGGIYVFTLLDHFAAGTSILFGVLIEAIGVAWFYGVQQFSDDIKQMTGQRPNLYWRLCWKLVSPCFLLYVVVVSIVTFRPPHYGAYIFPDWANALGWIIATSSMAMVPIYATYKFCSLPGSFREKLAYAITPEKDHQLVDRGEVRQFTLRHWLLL
Summary of the method: (§1)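 [3H]DA, [3H]5-HT or [3H]NE accumulation measured; SERT and NET uptake in rat cerebral cortex. Nonspecific uptake defined with cocaine (DAT), citalopram (SERT) or desipramine (NET). Three to eight independent experiments in triplicate, mean ± SEM.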

[2] = target: Norepinephrine transporter (Rattus norvegicus, UniProt Q9WTR4); assay: Inhibition of NET-mediated [3H]NE uptake in rat cerebral cortex; summary of the method: as §1
Chain of Norepinephrine transporter (Q9WTR4 whole entry): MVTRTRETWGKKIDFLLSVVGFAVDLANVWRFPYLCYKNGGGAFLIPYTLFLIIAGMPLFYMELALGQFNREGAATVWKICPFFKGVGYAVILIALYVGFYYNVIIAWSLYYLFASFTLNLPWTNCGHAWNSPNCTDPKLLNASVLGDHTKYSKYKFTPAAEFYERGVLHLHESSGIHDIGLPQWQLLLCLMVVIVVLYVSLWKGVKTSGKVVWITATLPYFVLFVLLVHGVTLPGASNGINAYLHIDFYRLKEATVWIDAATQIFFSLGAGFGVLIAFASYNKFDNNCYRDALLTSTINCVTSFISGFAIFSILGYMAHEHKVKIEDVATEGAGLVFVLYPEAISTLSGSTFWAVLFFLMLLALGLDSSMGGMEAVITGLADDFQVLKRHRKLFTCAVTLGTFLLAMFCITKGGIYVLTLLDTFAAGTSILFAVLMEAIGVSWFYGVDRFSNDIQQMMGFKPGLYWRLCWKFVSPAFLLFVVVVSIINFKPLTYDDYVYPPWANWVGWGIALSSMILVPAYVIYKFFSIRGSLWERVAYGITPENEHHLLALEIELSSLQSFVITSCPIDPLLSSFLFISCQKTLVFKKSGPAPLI

[3] = target: T1, Sodium-dependent dopamine transporter; assay: Inhibition of [3H]WIN-35428 binding to rat striatum DAT
Summary of the method: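 DAT radioligand binding with nonspecific binding defined by cocaine. Compounds dissolved in DMSO, diluted in 10% (v/v) DMSO, final 0.5% DMSO. At least five concentrations, each in triplicate, spaced evenly around the IC50.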

[4] = target: Sodium-dependent serotonin transporter (Rattus norvegicus, UniProt P31652); assay: Inhibition of SERT-mediated [3H]5-HT uptake in rat cerebral cortex; summary of the method: as §1
Chain of Sodium-dependent serotonin transporter (P31652 whole entry): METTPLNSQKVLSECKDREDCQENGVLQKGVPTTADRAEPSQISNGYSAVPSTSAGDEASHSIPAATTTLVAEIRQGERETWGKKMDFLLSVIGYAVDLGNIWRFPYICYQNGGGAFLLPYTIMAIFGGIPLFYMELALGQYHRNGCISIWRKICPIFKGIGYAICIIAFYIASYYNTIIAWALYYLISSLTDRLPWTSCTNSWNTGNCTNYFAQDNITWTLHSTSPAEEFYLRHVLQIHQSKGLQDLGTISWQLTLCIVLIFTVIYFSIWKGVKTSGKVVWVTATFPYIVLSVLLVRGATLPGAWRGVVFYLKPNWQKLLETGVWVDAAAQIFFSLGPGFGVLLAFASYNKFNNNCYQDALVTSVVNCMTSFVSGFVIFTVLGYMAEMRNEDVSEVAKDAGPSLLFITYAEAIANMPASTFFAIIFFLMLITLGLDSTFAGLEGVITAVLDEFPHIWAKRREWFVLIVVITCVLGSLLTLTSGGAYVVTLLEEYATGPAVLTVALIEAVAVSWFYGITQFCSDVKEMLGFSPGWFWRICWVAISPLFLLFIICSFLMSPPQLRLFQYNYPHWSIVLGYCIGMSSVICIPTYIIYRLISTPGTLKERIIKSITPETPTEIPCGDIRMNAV

| Structure (SMILES) | Ki [1] | Ki [2] | Ki [3] | Ki [4] |
| --- | --- | --- | --- | --- |
| c1ccc(C(c2ccccc2)[C@@H]2CC[C@H](NCc3ccc4[nH]ccc4c3)CO2)cc1 | 214 nM | 6.56 nM | 338 nM | 14.5 nM |
| O=[N+]([O-])c1ccc(CN[C@@H]2CC[C@H](C(c3ccccc3)c3ccccc3)OC2)cc1 | 59.9 nM |  | 64.6 nM |  |
| O[C@@H]1C[C@@H](C(c2ccccc2)c2ccccc2)OC[C@H]1NCc1ccc2[nH]ccc2c1 | 120 nM | 2.13 nM | 570 nM |  |
| Oc1ccc(CN[C@@H]2CC[C@H](C(c3ccccc3)c3ccccc3)OC2)cc1 | 67.4 nM |  | 114 nM | 187 nM |
| Oc1ccc(CN[C@H]2CC[C@@H](C(c3ccccc3)c3ccccc3)OC2)cc1 | 85 nM |  | 226 nM | 37.7 nM |
| O=[N+]([O-])c1ccc(CN[C@H]2CC[C@@H](C(c3ccccc3)c3ccccc3)OC2)cc1 | 34.6 nM |  | 38.4 nM |  |
| Oc1ccc(CN[C@@H]2CO[C@H](C(c3ccccc3)c3ccccc3)C[C@H]2O)cc1 |  | 10.4 nM |  |  |
| O[C@@H]1C[C@@H](C(c2ccccc2)c2ccccc2)OC[C@H]1NCc1ccccc1 | 446 nM |  | 1500 nM | 707 nM |
| c1ccc(C(c2ccccc2)[C@H]2CC[C@@H](NCc3ccc4[nH]ccc4c3)CO2)cc1 | 142 nM | 15.6 nM | 467 nM | 11.8 nM |
| Oc1ccc(CN[C@H]2CO[C@@H](C(c3ccccc3)c3ccccc3)C[C@@H]2O)cc1 |  | 94.4 nM |  |  |
| O[C@H]1C[C@H](C(c2ccccc2)c2ccccc2)OC[C@@H]1NCc1ccc2[nH]ccc2c1 | 184 nM | 13.2 nM | 399 nM |  |
